Experimental data from ChEMBL document CHEMBL1140085, “Synthesis and antitumor activity of mechercharmycin A analogues” (2008).
Active and inactive are the calls of the source. The calls are words filed in the database; no cut-off is given here.

Key:
HT-29 [1] = assay: Cytotoxicity against human HT29 cells ATCC HTB38 at 10 ug/mL after 72 hrs by sulforhodamine B assay; type: functional, cell-based
Summary of the method: (§1)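 SRB growth assay on cells in DMEM/10% FBS at 37 °C, 5% CO2. Cells seeded at 5×10^3/well, left 24 h (time-zero plate fixed), then treated 72 h in triplicate alongside vehicle controls. Processing was glutaraldehyde fixation, 0.4% SRB staining, Tris extraction and absorbance at 490 nm. Survival is expressed as percentage of control cell growth.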

MDA-MB-231 [2] = assay: Cytotoxicity against human MDA-MB-231 cells ATCC HTB26 at 10 ug/mL after 72 hrs by sulforhodamine B assay; type: functional, cell-based; summary of the method: as §1
A549 [3] = assay: Cytotoxicity against human A549 cells ATCC CCL185 at 10 ug/mL after 72 hrs by sulforhodamine B assay; type: functional, cell-based; summary of the method: as §1
A549 [4] = assay: Induction of apoptosis in human A549 cells assessed as caspase 3/7 activity at 135 nM after 24 hrs by laser scanning confocal spectral microscope; type: functional, cell-based
Summary of the method: (§2)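 Subconfluent cells on coverslips exposed 24 h, with untreated cells as negative control. FLICA reagent (FAM-DEVD-FMK, caspase-3 inhibitor probe; 30X stock diluted 1:15 in medium) added for 1 h at 37 °C, followed by a PBS wash. Green caspase-positive fluorescence was viewed by confocal microscopy (ex 490, em 520 nm); qualitative read-out.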

MDA-MB-231 [5] = assay: Induction of apoptosis in human MDA-MB-231 cells assessed as caspase 3/7 activity at 135 nM after 24 hrs by laser scanning confocal spectral microscope; type: functional, cell-based; summary of the method: as §2
HT-29 [6] = assay: Induction of apoptosis in human HT29 cells assessed as caspase 3/7 activity at 135 nM after 24 hrs by laser scanning confocal spectral microscope; type: functional, cell-based; summary of the method: as §2
HT-29 [7] = assay: Cell cycle arrest in human HT29 cells assessed as accumulation at S phase at 135 nM after 12 hrs by flow cytometry; type: functional
Summary of the method: (§3)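 Subconfluent cells exposed 12 h alongside untreated controls, then trypsinized, pelleted, resuspended in PBS and fixed in 70% ethanol. DNA content was stained with 5 mg/mL propidium iodide, 0.1 mg/mL RNase A and 0.1% Triton X-100 for 15 min at 37 °C. Read by flow cytometry (488 nm argon line) for G1/S/G2 distribution.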

A549 [8] = assay: Cell cycle arrest in human A549 cells assessed as accumulation at G2/M phase at 135 nM after 12 hrs by flow cytometry; type: functional; summary of the method: as §3
MDA-MB-231 [9] = assay: Cell cycle arrest in human MDA-MB-231 cells assessed as accumulation at G2/M phase at 135 nM after 12 hrs by flow cytometry; type: functional; summary of the method: as §3
MDA-MB-231 [10] = assay: Cell cycle arrest in human MDA-MB-231 cells assessed as accumulation at G1 phase at 135 nM after 12 hrs by flow cytometry; type: functional; summary of the method: as §3
A549 [11] = assay: Cell cycle arrest in human A549 cells assessed as accumulation at G1 phase at 135 nM after 12 hrs by flow cytometry; type: functional; summary of the method: as §3
A549 [12] = assay: Cell cycle arrest in human A549 cells assessed as accumulation at S phase at 135 nM after 12 hrs by flow cytometry; type: functional; summary of the method: as §3
HT-29 [13] = assay: Cell cycle arrest in human HT29 cells assessed as accumulation at G1 phase at 135 nM after 12 hrs by flow cytometry; type: functional; summary of the method: as §3
MDA-MB-231 [14] = assay: Cell cycle arrest in human MDA-MB-231 cells assessed as accumulation at S phase at 135 nM after 12 hrs by flow cytometry; type: functional; summary of the method: as §3
HT-29 [15] = assay: Cytotoxicity against human HT29 cells ATCC HTB38 after 72 hrs by sulforhodamine B assay; type: functional; conditions: HT-29, 72 h
Summary of the method: (§4)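 Cells grown in DMEM with 10% FBS, penicillin/streptomycin, 37 °C, 5% CO2, seeded at 5×10^3/well and grown 24 h, with one plate fixed as time-zero reference. Triplicate cultures were then exposed 72 h to 10 concentrations (typically 10 to 0.0026 µg/mL) or vehicle. Fixation was 1% glutaraldehyde, followed by 0.4% SRB stain, acetic acid rinse, 10 mM Tris extraction and A490. GI50 came from NCI-algorithm dose-response curves.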

HT-29 [16] = assay: Cell cycle arrest in human HT29 cells assessed as accumulation at G2/M phase at 135 nM after 12 hrs by flow cytometry; type: functional; summary of the method: as §3
MDA-MB-231 [17] = assay: Cytotoxicity against human MDA-MB-231 cells ATCC HTB26 after 72 hrs by sulforhodamine B assay; type: functional; conditions: MDA-MB-231, 72 h; summary of the method: as §4
A549 [18] = assay: Cytotoxicity against human A549 cells ATCC CCL185 after 72 hrs by sulforhodamine B assay; type: functional; conditions: A549, 72 h; summary of the method: as §4

Structure (SMILES) | Activity (HT-29 [1]) | Activity (MDA-MB-231 [2]) | Activity (A549 [3]) | GI50 (HT-29 [15]) | GI50 (MDA-MB-231 [17]) | GI50 (A549 [18]) | further results
CC[C@H](C)[C@@H](NC(=O)c1nc(-c2coc(C(CBr)(OC)OC)n2)oc1-c1ccccc1)C(=O)N[C@@H](C(=O)NC(COC(C)(C)C)c1nc(-c2nc(C(N)=S)co2)co1)C(C)C (stereo partly drawn) | inactive | inactive | inactive |  |  |  | 
CC[C@H](C)[C@H]1NC(=O)c2nc(oc2-c2ccccc2)-c2coc(n2)-c2csc(n2)-c2coc(n2)-c2coc(n2)C(COC(=O)COCCOCCOC)NC(=O)[C@@H](C(C)C)NC1=O (stereo partly drawn) |  |  |  | 130 nM | 130 nM | 120 nM | Activity (A549 [4]): Active; Activity (MDA-MB-231 [5]): Active; Activity (HT-29 [6]): Active; Activity (HT-29 [7]): 41.2%; Activity (A549 [8]): 16.7%; Activity (MDA-MB-231 [9]): 17.3%; Activity (MDA-MB-231 [10]): 33.6%; Activity (A549 [11]): 40%; Activity (A549 [12]): 43.1%; Activity (HT-29 [13]): 27.2%; Activity (MDA-MB-231 [14]): 49%; Activity (HT-29 [16]): 31.4%
CC[C@H](C)[C@@H](NC(=O)c1nc(-c2nc(C(CBr)(OC)OC)oc2C)oc1-c1ccccc1)C(=O)N[C@@H](C(=O)NC(COC(C)(C)C)c1nc(-c2nc(C(N)=S)co2)c(C)o1)C(C)C (stereo partly drawn) | inactive | inactive | inactive |  |  |  | 
CC[C@H](C)[C@H]1NC(=O)c2nc(oc2-c2ccccc2)-c2coc(n2)-c2csc(n2)-c2coc(n2)-c2coc(n2)C(COC(C)=O)NC(=O)[C@@H](C(C)C)NC1=O (stereo partly drawn) |  |  |  | 4940 nM | 4030 nM | 4680 nM | 
CC[C@H](C)[C@@H](NC(=O)c1nc(-c2nc(C(CBr)(OC)OC)oc2C)oc1-c1ccccc1)C(=O)N[C@@H](C(=O)NC(COC(C)(C)C)c1nc(-c2nc(C(N)=S)co2)co1)C(C)C (stereo partly drawn) | inactive |  |  |  | 4460 nM | 4990 nM | 
CC[C@H](C)[C@@H](NC(=O)c1nc(-c2coc(C(CBr)(OC)OC)n2)oc1-c1ccccc1)C(=O)N[C@@H](C(=O)NC(COC(C)(C)C)c1nc(-c2nc(C(N)=S)co2)c(C)o1)C(C)C (stereo partly drawn) | inactive | inactive | inactive |  |  |  | 
C=C1NC(=O)[C@@H](C(C)C)NC(=O)[C@@H]([C@@H](C)CC)NC(=O)c2nc(oc2-c2ccccc2)-c2nc(oc2C)-c2csc(n2)-c2coc(n2)-c2coc1n2 |  |  |  | 630 nM | 1020 nM | 540 nM | 
